Test results taken from ChEMBL document CHEMBL1909494, “Synthesis and structure-activity relationship studies of 4-arylthiosemicarbazides as topoisomerase IV inhibitors with Gram-positive antibacterial activity. Search for molecular basis of antibacterial activity of thiosemicarbazides” (Eur J Med Chem, 2011).
Converted amounts (≈) assume the structure as drawn. The source made the active and inactive calls. The rule behind the calls is not given here.

How the values were obtained:
[1] = tested on: Staphylococcus epidermidis; assay: Antibacterial activity against Staphylococcus epidermidis ATCC 12228 by agar dilution method; type: functional
Bacillus cereus = assay: Antibacterial activity against Bacillus cereus ATCC 11778 by agar dilution method; type: functional
[2] = biological target: DNA gyrase (Staphylococcus aureus) (UniProt P0A0K8+P20831); assay: Inhibition of Staphylococcus aureus gyrase using […] DNA as substrate after 1 hr by agarose gel electrophoresis; type: protein-complex assay; details: in the assay text read “relaxed” for “supercoiled”
How it was run: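 The enzyme was incubated in the manufacturer's supercoiling assay buffer with varying compound concentrations at 37 °C for 1 h. Samples were run on a 1% agarose gel in TAE for 3 h at 50 V, stained with ethidium bromide and viewed under UV.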

Staphylococcus aureus [3] = assay: Antibacterial activity against Staphylococcus aureus ATCC 25923 by agar dilution method; type: functional
Bacillus subtilis = assay: Antibacterial activity against Bacillus subtilis ATCC 6633 by agar dilution method; type: functional
Micrococcus luteus [4] = assay: Antibacterial activity against Micrococcus luteus ATCC 9341 by agar dilution method; type: functional
Staphylococcus aureus [5] = assay: Antibacterial activity against Staphylococcus aureus ATCC 6538 by agar dilution method; type: functional
Micrococcus luteus [6] = assay: Antibacterial activity against Micrococcus luteus ATCC 10240 by agar dilution method; type: functional
Staphylococcus aureus [7] = assay: Antibacterial activity against Staphylococcus aureus ATCC 29213 by agar dilution method; type: functional
Staphylococcus aureus [8] = assay: Antibacterial activity against Staphylococcus aureus NCTC 4163 by agar dilution method; type: functional
Staphylococcus aureus [9] = assay: (§1) Inhibition of Staphylococcus aureus topoisomerase 4 assessed as inhibition of decatenation of kDNA after 1 hr by agarose gel electrophoresis
How it was run: (§2)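 kDNA was incubated with 1 unit of topoisomerase IV in decatenation assay buffer with varying compound concentrations at 37 °C for 1 h. Reactions were stopped with 2x STOP buffer plus chloroform/iso-amyl alcohol and run on a 1% agarose gel in TAE for 1.5 h at 80 V, then stained with ethidium bromide. IC50 was the concentration preventing 50% conversion of kDNA to decatenated minicircles, derived from gel densitometry.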

[10] = as §1; how it was run: as §2

Structure (SMILES)	MIC [1]	MIC (Bacillus cereus)	inhibition [2]	MIC (Staphylococcus aureus [3])	MIC (Bacillus subtilis)	MIC (Micrococcus luteus [4])	MIC (Staphylococcus aureus [5])	MIC (Micrococcus luteus [6])	MIC (Staphylococcus aureus [7])	MIC (Staphylococcus aureus [8])	inhibition (Staphylococcus aureus [9])	IC50 [10]
Cc1nnsc1C(=O)NNC(=S)Nc1ccc([N+](=O)[O-])cc1	100 µg/mL (≈ 296 µM)	100 µg/mL (≈ 296 µM)	inactive	100 µg/mL (≈ 296 µM)	100 µg/mL (≈ 296 µM)	100 µg/mL (≈ 296 µM)	100 µg/mL (≈ 296 µM)	50 µg/mL (≈ 148 µM)	200 µg/mL (≈ 591 µM)	100 µg/mL (≈ 296 µM)	inactive	
Cc1nnsc1C(=O)NNC(=S)Nc1ccc(Br)cc1	200 µg/mL (≈ 537 µM)	100 µg/mL (≈ 269 µM)		100 µg/mL (≈ 269 µM)	100 µg/mL (≈ 269 µM)	50 µg/mL (≈ 134 µM)	200 µg/mL (≈ 537 µM)	100 µg/mL (≈ 269 µM)	200 µg/mL (≈ 537 µM)	200 µg/mL (≈ 537 µM)		403 µM
O=C(NNC(=S)Nc1ccc(F)cc1)c1cc2ccccc2[nH]1	100 µg/mL (≈ 305 µM)	100 µg/mL (≈ 305 µM)		100 µg/mL (≈ 305 µM)	100 µg/mL (≈ 305 µM)	50 µg/mL (≈ 152 µM)	100 µg/mL (≈ 305 µM)	25 µg/mL (≈ 76.1 µM)	100 µg/mL (≈ 305 µM)	100 µg/mL (≈ 305 µM)		
O=C(O)c1cn(C2CC2)c2cc(N3CCNCC3)c(F)cc2c1=O [CIPROFLOXACIN]	0.5 µg/mL (≈ 1.51 µM)	1 µg/mL (≈ 3.02 µM)		0.5 µg/mL (≈ 1.51 µM)	< 0.125 µg/mL	4 µg/mL (≈ 12.1 µM)	0.5 µg/mL (≈ 1.51 µM)	2 µg/mL (≈ 6.04 µM)	0.5 µg/mL (≈ 1.51 µM)	0.5 µg/mL (≈ 1.51 µM)		
O=C(NNC(=S)Nc1ccc(F)cc1F)c1cc2ccccc2[nH]1	100 µg/mL (≈ 289 µM)	100 µg/mL (≈ 289 µM)		100 µg/mL (≈ 289 µM)	100 µg/mL (≈ 289 µM)	100 µg/mL (≈ 289 µM)	100 µg/mL (≈ 289 µM)	25 µg/mL (≈ 72.2 µM)	200 µg/mL (≈ 577 µM)	100 µg/mL (≈ 289 µM)		295 µM
O=C(NNC(=S)Nc1ccccc1Br)c1cc2ccccc2[nH]1	200 µg/mL (≈ 514 µM)	200 µg/mL (≈ 514 µM)		100 µg/mL (≈ 257 µM)	200 µg/mL (≈ 514 µM)	100 µg/mL (≈ 257 µM)	200 µg/mL (≈ 514 µM)	100 µg/mL (≈ 257 µM)	100 µg/mL (≈ 257 µM)	200 µg/mL (≈ 514 µM)		
Cc1nnsc1C(=O)NNC(=S)Nc1ccc(Cl)cc1	50 µg/mL (≈ 153 µM)	50 µg/mL (≈ 153 µM)		50 µg/mL (≈ 153 µM)	50 µg/mL (≈ 153 µM)	100 µg/mL (≈ 305 µM)	100 µg/mL (≈ 305 µM)	50 µg/mL (≈ 153 µM)	50 µg/mL (≈ 153 µM)	100 µg/mL (≈ 305 µM)		
Cc1nnsc1C(=O)NNC(=S)Nc1ccc(Cl)cc1Cl	100 µg/mL (≈ 276 µM)	100 µg/mL (≈ 276 µM)		100 µg/mL (≈ 276 µM)	100 µg/mL (≈ 276 µM)	100 µg/mL (≈ 276 µM)	100 µg/mL (≈ 276 µM)	100 µg/mL (≈ 276 µM)	100 µg/mL (≈ 276 µM)	100 µg/mL (≈ 276 µM)		
O=C(NNC(=S)Nc1ccc([N+](=O)[O-])cc1)c1cc2ccccc2[nH]1	50 µg/mL (≈ 141 µM)	50 µg/mL (≈ 141 µM)		50 µg/mL (≈ 141 µM)	50 µg/mL (≈ 141 µM)	50 µg/mL (≈ 141 µM)	50 µg/mL (≈ 141 µM)	50 µg/mL (≈ 141 µM)	50 µg/mL (≈ 141 µM)	50 µg/mL (≈ 141 µM)		14 µM
Cc1nnsc1C(=O)NNC(=S)Nc1cccc(F)c1	400 µg/mL (≈ 1280 µM)	400 µg/mL (≈ 1280 µM)		200 µg/mL (≈ 642 µM)	400 µg/mL (≈ 1280 µM)	200 µg/mL (≈ 642 µM)	400 µg/mL (≈ 1280 µM)	100 µg/mL (≈ 321 µM)	400 µg/mL (≈ 1280 µM)	200 µg/mL (≈ 642 µM)		

Continued, values first:

MIC [1]	MIC (Bacillus cereus)	inhibition [2]	MIC (Staphylococcus aureus [3])	MIC (Bacillus subtilis)	MIC (Micrococcus luteus [4])	MIC (Staphylococcus aureus [5])	MIC (Micrococcus luteus [6])	MIC (Staphylococcus aureus [7])	MIC (Staphylococcus aureus [8])	inhibition (Staphylococcus aureus [9])	IC50 [10]	Structure (SMILES)
400 µg/mL (≈ 1210 µM)	400 µg/mL (≈ 1210 µM)		200 µg/mL (≈ 607 µM)	200 µg/mL (≈ 607 µM)	100 µg/mL (≈ 304 µM)	400 µg/mL (≈ 1210 µM)	200 µg/mL (≈ 607 µM)	400 µg/mL (≈ 1210 µM)	400 µg/mL (≈ 1210 µM)			Cc1nnsc1C(=O)NNC(=S)Nc1cc(F)ccc1F
200 µg/mL (≈ 609 µM)	200 µg/mL (≈ 609 µM)		100 µg/mL (≈ 305 µM)	100 µg/mL (≈ 305 µM)	100 µg/mL (≈ 305 µM)	200 µg/mL (≈ 609 µM)	100 µg/mL (≈ 305 µM)	200 µg/mL (≈ 609 µM)	200 µg/mL (≈ 609 µM)			O=C(NNC(=S)Nc1ccccc1F)c1cc2ccccc2[nH]1
400 µg/mL (≈ 1360 µM)	400 µg/mL (≈ 1360 µM)		400 µg/mL (≈ 1360 µM)	400 µg/mL (≈ 1360 µM)	100 µg/mL (≈ 341 µM)	400 µg/mL (≈ 1360 µM)	200 µg/mL (≈ 682 µM)	400 µg/mL (≈ 1360 µM)	400 µg/mL (≈ 1360 µM)			Cc1nnsc1C(=O)NNC(=S)Nc1ccccc1
200 µg/mL (≈ 553 µM)	400 µg/mL (≈ 1110 µM)		50 µg/mL (≈ 138 µM)	200 µg/mL (≈ 553 µM)	200 µg/mL (≈ 553 µM)	400 µg/mL (≈ 1110 µM)	200 µg/mL (≈ 553 µM)	200 µg/mL (≈ 553 µM)	100 µg/mL (≈ 277 µM)			Cc1nnsc1C(=O)NNC(=S)Nc1ccccc1C(F)(F)F
200 µg/mL (≈ 642 µM)	200 µg/mL (≈ 642 µM)		200 µg/mL (≈ 642 µM)	200 µg/mL (≈ 642 µM)	100 µg/mL (≈ 321 µM)	400 µg/mL (≈ 1280 µM)	100 µg/mL (≈ 321 µM)	400 µg/mL (≈ 1280 µM)	400 µg/mL (≈ 1280 µM)			Cc1nnsc1C(=O)NNC(=S)Nc1ccc(F)cc1
